Source: ChEMBL document CHEMBL1141450, “Anthraquinones with quinone reductase-inducing activity and benzophenones from Morinda citrifolia (noni) roots” (J Nat Prod, 2007)

Experiments:
[1] = Cytotoxicity against mouse Hepa lclc7 cells; type: cell-based
Outline: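 Hepa 1c1c7 murine hepatoma cells (ATCC CRL-2026) were tested in the QR induction assay format. IC50 is the concentration inhibiting cell growth by 50%.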

[2] = Chemoprevention index, ratio of IC50 for mouse Hepa lclc7 cells to activity against mouse quinone reductase; type: functional
Outline: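 Chemoprevention index is calculated as IC50 divided by CD. IC50 is the concentration giving 50% growth inhibition of Hepa 1c1c7 cells. CD is the concentration doubling quinone reductase activity in the same cells. Isoliquiritigenin is the positive control.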

[3] = system: Hepa lclc7; test: Induction of mouse quinone reductase in mouse Hepa lclc7 cells assessed as concentration required to double enzyme activity; type: cell-based
Outline: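 Quinone reductase induction assay in Hepa 1c1c7 murine hepatoma cells (ATCC CRL-2026), with isoliquiritigenin as the positive control. CD is the concentration needed to double QR activity.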

[4] = Cytotoxicity against mouse Hepa lclc7 cells at 20 ug/mL; type: cell-based

SMILES | IC50 [1] | Ratio [2] | Activity [3] | Activity [4]
O=C(/C=C/c1ccc(O)cc1)c1ccc(O)cc1O [ISOLIQUIRITIGENIN] | 39 µM | 9.2 | 4.3 µM | –
O=C1c2ccccc2C(=O)c2c1ccc(O)c2O [ATHRAQUINONES A] | 62 µM | 5.1 | 12 µM | –
O=C1c2ccccc2C(=O)c2cc(CO)c(O)cc21 | > 78 µM | >83 | 0.94 µM | –
Cc1c(O)cc2c(c1O)C(=O)c1ccccc1C2=O [Rubiadin] | > 74 µM | >9 | 8.1 µM | –
COc1c(O)cc2c(c1O)C(=O)c1ccc(O)cc1C2=O | – | – | 0.009 µM | Non-toxic
Cc1c(O)cc2c(c1O)C(=O)c1ccc(O)cc1C2=O | 47 µM | 85 | 0.56 µM | –
